# Assays:
# DU-145 = assay: Cytotoxicity against human DU145 cells after 48 hrs by SRB assay; format: functional, cell-based
# How it was run: (§1)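 Cells grown in RPMI 1640 with 10% FBS and penicillin/streptomycin at 37 °C and 5% CO₂, trypsinized, then seeded at 5 × 10³/well. After 18 h drug-free attachment, samples in DMSO/EtOH/PBS (0.5:0.5:99) were added for 48 h continuous exposure. Cells were fixed with cold TCA (1 h, 4 °C) and stained with SRB (10 min). Tris-solubilized stain read at 490 nm. Triplicate wells, mean ± SD; GI₅₀ derived.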
# SK-MEL-28 = assay: Cytotoxicity against human SK-MEL-28 cells after 48 hrs by SRB assay; format: functional, cell-based; how it was run: as §1
# A549 = assay: Cytotoxicity against human A549 cells after 48 hrs by SRB assay; format: functional, cell-based; conditions: for LC50 / TGI / GI50: Homo sapiens, A549, 48 h; for GI50: read-out: GI50; how it was run: as §1
# HT-29 = assay: Cytotoxicity against human HT29 cells after 48 hrs by SRB assay; format: functional, cell-based; conditions: for CC50 / GI50 / TGI: Homo sapiens, HT-29, 48 h; for CC50: read-out: LC50 (the source's name); how it was run: as §1
# [1] = Cytotoxicity against human IGROV cells after 48 hrs by SRB assay; format: functional; conditions: for CC50: read-out: LC50 (the source's name); how it was run: as §1
# [2] = Cytotoxicity against human IGROV-ET cells after 48 hrs by SRB assay; format: functional; conditions: for CC50: read-out: LC50 (the source's name); how it was run: as §1
# [3] = Cytotoxicity against human HeLa-APL cells after 48 hrs by SRB assay; format: functional; how it was run: as §1
# SK-BR-3 = assay: Cytotoxicity against human SKBR3 cells after 48 hrs by SRB assay; format: functional; conditions: SK-BR-3, 48 h; how it was run: as §1
# PANC-1 = assay: Cytotoxicity against human PANC1 cells after 48 hrs by SRB assay; format: functional; conditions: PANC-1, 48 h; how it was run: as §1
# LoVo = assay: Cytotoxicity against human LoVo cells after 48 hrs by SRB assay; format: functional
# HeLa = assay: Cytotoxicity against human HeLa cells after 48 hrs by SRB assay; format: functional; conditions: read-out: LC50 (the source's name); how it was run: as §1
# [4] = read-out: LC50 (the source's name)
structure (smiles),measurement,setting,value
C/C=C1\NC(=O)[C@H](Cc2ccccc2)NC(=O)[C@@H](C(C)C)NC(=O)[C@@H]([C@H](C)CC)NC(=O)[C@H](NC(=O)[C@H](NC(=O)[C@H](CCCN)NC(=O)[C@H]2CCCN2C(=O)[C@H](NC(=O)[C@@H](NC(=O)[C@@H](NC(=O)[C@H](NC(=O)CC(C)(C)C)C(C)C)[C@@H](C)O)C(C)C)C(C)C)[C@H](C)CC)[C@H](C)OC(=O)[C@H](C(C)C)NC1=O,Activity,DU-145,3.42 ×10⁻⁷ M
same,Activity,SK-MEL-28,3.42 ×10⁻⁶ M
same,Activity,A549,1.71 ×10⁻⁶ M
same,Activity,HT-29,3.42 ×10⁻⁷ M
C/C=C1\NC(=O)[C@H](Cc2ccccc2)NC(=O)[C@@H](C(C)C)NC(=O)[C@@H]([C@H](C)CC)NC(=O)[C@H](NC(=O)[C@H](NC(=O)[C@H](CCCN)NC(=O)[C@H]2CCCN2C(=O)[C@H](NC(=O)[C@@H](NC(=O)[C@@H](NC(=O)[C@H](NC(=O)c2ccc(C)cc2)C(C)C)[C@@H](C)O)C(C)C)C(C)C)[C@H](C)CC)[C@H](C)OC(=O)[C@H](C(C)C)NC1=O,GI50,[1],447 nM
same,GI50,[1]; read-out: GI50,479 nM
same,CC50,[1],394 nM
same,GI50,[2],421 nM
same,GI50,[2]; read-out: GI50,365 nM
same,CC50,[2],422 nM
same,GI50,[3],950 nM
same,TGI,[3],898 nM
C/C=C1\NC(=O)[C@H](Cc2ccccc2)NC(=O)[C@@H](C(C)C)NC(=O)[C@@H]([C@H](C)CC)NC(=O)[C@H](NC(=O)[C@H](NC(=O)[C@H](NC(=O)CCCC(C)C)C(C)C)[C@H](C)CC)[C@H](C)OC(=O)[C@H](C(C)C)NC1=O,LC50,A549,14800 nM
same,CC50,HT-29,40000 nM
C/C=C1\NC(=O)[C@H](Cc2ccccc2)NC(=O)[C@@H](C(C)C)NC(=O)[C@@H]([C@H](C)CC)NC(=O)[C@H](NC(=O)[C@H](NC(=O)[C@H](CCCN)NC(=O)[C@H]2CCCN2C(=O)[C@H](NC(=O)[C@@H](NC(=O)[C@@H](NC(=O)[C@H](NC(C)=O)C(C)C)[C@@H](C)O)C(C)C)C(C)C)[C@H](C)CC)[C@H](C)OC(=O)[C@H](C(C)C)NC1=O,Activity,DU-145,7.11 ×10⁻⁶ M
same,Activity,SK-MEL-28,7.11 ×10⁻⁶ M
same,Activity,A549,7.11 ×10⁻⁶ M
same,Activity,HT-29,7.11 ×10⁻⁶ M
CC[C@@H](C)[C@@H](NC(=O)[C@H](CCCN)NC(=O)[C@H]1CCCN1C(=O)[C@H](NC(=O)[C@@H](NC(=O)[C@@H](NC(=O)[C@H](NC(=O)CCCC(C)C)C(C)C)[C@@H](C)O)C(C)C)C(C)C)C(=O)N[C@H]1C(=O)N[C@H]([C@H](C)CC)C(=O)N[C@H](C(C)C)C(=O)N[C@@H](Cc2ccccc2)C(=O)N[C@H]([C@H](C)O)C(=O)N[C@@H](C(C)C)C(=O)O[C@H]1C,CC50,"DU-145; Homo sapiens, DU-145, 48 h, read-out: LC50 (the source's name)",1500 nM
same,CC50,[1],941 nM
same,CC50,[2],1030 nM
same,TGI,SK-BR-3,6690 nM
same,GI50,SK-BR-3; read-out: GI50,6150 nM
same,CC50,SK-BR-3; [4],1880 nM
same,CC50,"SK-MEL-28; Homo sapiens, SK-MEL-28, 48 h, read-out: LC50 (the source's name)",2540 nM
same,LC50,A549,1150 nM
same,GI50,PANC-1,4880 nM
same,TGI,PANC-1,4580 nM
same,CC50,PANC-1; [4],2210 nM
same,GI50,HT-29,11800 nM
same,TGI,HT-29,10400 nM
same,CC50,HT-29,5370 nM
same,GI50,LoVo,3440 nM
same,TGI,LoVo,4230 nM
same,CC50,LoVo; [4],4420 nM
same,CC50,HeLa,1490 nM
same,LC50 (concentration giving 50% net cell kill),[3],1200 nM
C/C=C1\NC(=O)[C@H](Cc2ccccc2)NC(=O)[C@@H](C(C)C)NC(=O)[C@@H]([C@H](C)CC)NC(=O)[C@H](NC(=O)[C@H](NC(=O)[C@H](CCCN)NC(=O)[C@H]2CCCN2C(=O)[C@H](NC(=O)[C@@H](NC(=O)[C@@H](NC(=O)[C@H](NC(=O)CCCOC(C)=O)C(C)C)[C@@H](C)O)C(C)C)C(C)C)[C@H](C)CC)[C@H](C)OC(=O)[C@H](C(C)C)NC1=O,Activity,DU-145,6.7 ×10⁻⁶ M
same,Activity,SK-MEL-28,6.7 ×10⁻⁶ M
same,Activity,A549,6.7 ×10⁻⁶ M
same,Activity,HT-29,6.7 ×10⁻⁶ M
C/C=C1\NC(=O)[C@H](Cc2ccccc2)NC(=O)[C@@H](C(C)C)NC(=O)[C@@H]([C@H](C)CC)NC(=O)[C@H](NC(=O)[C@H](NC(=O)[C@H](CCCN)NC(=O)[C@H]2CCCN2C(=O)[C@H](NC(=O)[C@@H](NC(=O)[C@@H](NC(=O)[C@H](NC(=O)CCC(C)C)C(C)C)[C@@H](C)O)C(C)C)C(C)C)[C@H](C)CC)[C@H](C)OC(=O)[C@H](C(C)C)NC1=O,Activity,DU-145,3.42 ×10⁻⁷ M
same,Activity,SK-MEL-28,3.42 ×10⁻⁶ M
same,Activity,A549,3.42 ×10⁻⁷ M
same,Activity,HT-29,3.42 ×10⁻⁷ M
C/C=C1\NC(=O)[C@H](Cc2ccccc2)NC(=O)[C@@H](C(C)C)NC(=O)[C@@H]([C@H](C)CC)NC(=O)[C@H](NC(=O)[C@H](NC(=O)[C@H](CCCN)NC(=O)[C@H]2CCCN2C(=O)[C@H](NC(=O)[C@@H](NC(=O)[C@@H](NC(=O)[C@H](NC(=O)CCC)C(C)C)[C@@H](C)O)C(C)C)C(C)C)[C@H](C)CC)[C@H](C)OC(=O)[C@H](C(C)C)NC1=O,Activity,DU-145,1.74 ×10⁻⁶ M
same,Activity,SK-MEL-28,3.48 ×10⁻⁶ M
same,Activity,A549,3.48 ×10⁻⁶ M
same,Activity,HT-29,1.74 ×10⁻⁶ M
C/C=C1\NC(=O)[C@H](Cc2ccccc2)NC(=O)[C@@H](C(C)C)NC(=O)[C@@H]([C@H](C)CC)NC(=O)[C@H](NC(=O)[C@H](NC(=O)[C@H](NC(=O)[C@@H](NC(=O)[C@@H](NC(=O)[C@H](NC(=O)CCCC(C)C)C(C)C)[C@@H](C)O)C(C)C)C(C)C)[C@H](C)CC)[C@H](C)OC(=O)[C@H](C(C)C)NC1=O,LC50,A549,11300 nM
same,TGI,A549,20800 nM
same,GI50,A549,23000 nM
same,GI50,HT-29,9890 nM
same,TGI,HT-29,61600 nM
same,CC50,HT-29,30600 nM
C/C=C1\NC(=O)[C@H](Cc2ccccc2)NC(=O)[C@@H](C(C)C)NC(=O)[C@@H]([C@H](C)CC)NC(=O)[C@H](NC(=O)[C@H](NC(=O)[C@H](CCCN)NC(=O)[C@H]2CCCN2C(=O)[C@H](NC(=O)[C@@H](NC(=O)[C@@H](NC(=O)[C@H](NC(=O)CCCOC(=O)CCOC(C)=O)C(C)C)[C@@H](C)O)C(C)C)C(C)C)[C@H](C)CC)[C@H](C)OC(=O)[C@H](C(C)C)NC1=O,Activity,DU-145,6.33 ×10⁻⁷ M
same,Activity,SK-MEL-28,6.33 ×10⁻⁷ M
same,Activity,A549,6.33 ×10⁻⁷ M
same,Activity,HT-29,6.33 ×10⁻⁷ M
C/C=C1\NC(=O)[C@H](Cc2ccccc2)NC(=O)[C@@H](C(C)C)NC(=O)[C@@H]([C@H](C)CC)NC(=O)[C@H](NC(=O)[C@H](NC(=O)[C@H](CCCN)NC(=O)[C@H]2CCCN2C(=O)[C@H](NC(=O)[C@@H](NC(=O)[C@@H](NC(=O)[C@H](NC(=O)c2ccc3c(c2)OCO3)C(C)C)[C@@H](C)O)C(C)C)C(C)C)[C@H](C)CC)[C@H](C)OC(=O)[C@H](C(C)C)NC1=O,LC50,A549,1330 nM
same,TGI,A549,1040 nM
same,GI50,A549,640 nM
same,GI50,HT-29,413 nM
same,TGI,HT-29,514 nM
same,CC50,HT-29,409 nM
C/C=C1\NC(=O)[C@H](Cc2ccccc2)NC(=O)[C@@H](C(C)C)NC(=O)[C@@H]([C@H](C)CC)NC(=O)[C@H](NC(=O)[C@H](NC(=O)[C@H](CCCN)NC(=O)[C@H]2CCCN2C(=O)[C@H](NC(=O)[C@@H](NC(=O)[C@@H](NC(=O)[C@H](NC(=O)/C=C/C=C/C)C(C)C)[C@@H](C)O)C(C)C)C(C)C)[C@H](C)CC)[C@H](C)OC(=O)[C@H](C(C)C)NC1=O,Activity,DU-145,6.85 ×10⁻⁶ M
same,Activity,SK-MEL-28,6.85 ×10⁻⁶ M
same,Activity,A549,3.43 ×10⁻⁶ M
same,Activity,HT-29,6.85 ×10⁻⁷ M
C/C=C1\NC(=O)[C@H](Cc2ccccc2)NC(=O)[C@@H](C(C)C)NC(=O)[C@@H]([C@H](C)CC)NC(=O)[C@H](NC(=O)[C@H](NC(=O)[C@H](CCCN)NC(=O)[C@H]2CCCN2C(=O)[C@H](NC(=O)[C@@H](NC(=O)[C@@H](NC(=O)[C@H](NC(=O)C(F)(F)F)C(C)C)[C@@H](C)O)C(C)C)C(C)C)[C@H](C)CC)[C@H](C)OC(=O)[C@H](C(C)C)NC1=O,Activity,DU-145,3.42 ×10⁻⁶ M
same,Activity,SK-MEL-28,6.84 ×10⁻⁶ M
same,Activity,A549,6.84 ×10⁻⁶ M
same,Activity,HT-29,3.42 ×10⁻⁶ M
C/C=C1\NC(=O)[C@H](Cc2ccccc2)NC(=O)[C@@H](C(C)C)NC(=O)[C@@H]([C@H](C)CC)NC(=O)[C@H](NC(=O)[C@H](NC(=O)[C@H](CCCN)NC(=O)[C@H]2CCCN2C(=O)[C@H](NC(=O)[C@@H](NC(=O)[C@@H](NC(=O)[C@H](NC(=O)CCCO)C(C)C)[C@@H](C)O)C(C)C)C(C)C)[C@H](C)CC)[C@H](C)OC(=O)[C@H](C(C)C)NC1=O,Activity,DU-145,6.89 ×10⁻⁶ M
same,Activity,SK-MEL-28,6.89 ×10⁻⁶ M
same,Activity,A549,6.89 ×10⁻⁶ M
same,Activity,HT-29,6.89 ×10⁻⁶ M
C/C=C1\NC(=O)[C@H](Cc2ccccc2)NC(=O)[C@@H](C(C)C)NC(=O)[C@@H]([C@H](C)CC)NC(=O)[C@H](NC(=O)[C@H](NC(=O)[C@H](CCCN)NC(=O)[C@H]2CCCN2C(=O)[C@H](NC(=O)[C@@H](NC(=O)[C@@H](NC(=O)[C@H](NC(=O)[C@H](NC(=O)C(C)C)[C@H](C)CC)C(C)C)[C@@H](C)O)C(C)C)C(C)C)[C@H](C)CC)[C@H](C)OC(=O)[C@H](C(C)C)NC1=O,Activity,DU-145,6.46 ×10⁻⁶ M
same,Activity,SK-MEL-28,6.46 ×10⁻⁶ M
same,Activity,A549,6.46 ×10⁻⁶ M
same,Activity,HT-29,6.46 ×10⁻⁶ M

# From ChEMBL document CHEMBL1156597, “Structure-activity relationship of kahalalide F synthetic analogues” (J Med Chem, 2008)
